Experimental data: ChEMBL document CHEMBL1148778, “Synthesis and characterization of nonsteroidal glucocorticoid receptor modulators for multiple myeloma” (J Med Chem, 2007)

Tests used:
Glucocorticoid receptor [1] = target: T1, Glucocorticoid receptor (Homo sapiens, UniProt P04150); experiment: Activity at human GR expressed in NHDFneo cells assessed as inhibition of IL-6 production; assay type: cell-based
T1 sequence (P04150 whole entry): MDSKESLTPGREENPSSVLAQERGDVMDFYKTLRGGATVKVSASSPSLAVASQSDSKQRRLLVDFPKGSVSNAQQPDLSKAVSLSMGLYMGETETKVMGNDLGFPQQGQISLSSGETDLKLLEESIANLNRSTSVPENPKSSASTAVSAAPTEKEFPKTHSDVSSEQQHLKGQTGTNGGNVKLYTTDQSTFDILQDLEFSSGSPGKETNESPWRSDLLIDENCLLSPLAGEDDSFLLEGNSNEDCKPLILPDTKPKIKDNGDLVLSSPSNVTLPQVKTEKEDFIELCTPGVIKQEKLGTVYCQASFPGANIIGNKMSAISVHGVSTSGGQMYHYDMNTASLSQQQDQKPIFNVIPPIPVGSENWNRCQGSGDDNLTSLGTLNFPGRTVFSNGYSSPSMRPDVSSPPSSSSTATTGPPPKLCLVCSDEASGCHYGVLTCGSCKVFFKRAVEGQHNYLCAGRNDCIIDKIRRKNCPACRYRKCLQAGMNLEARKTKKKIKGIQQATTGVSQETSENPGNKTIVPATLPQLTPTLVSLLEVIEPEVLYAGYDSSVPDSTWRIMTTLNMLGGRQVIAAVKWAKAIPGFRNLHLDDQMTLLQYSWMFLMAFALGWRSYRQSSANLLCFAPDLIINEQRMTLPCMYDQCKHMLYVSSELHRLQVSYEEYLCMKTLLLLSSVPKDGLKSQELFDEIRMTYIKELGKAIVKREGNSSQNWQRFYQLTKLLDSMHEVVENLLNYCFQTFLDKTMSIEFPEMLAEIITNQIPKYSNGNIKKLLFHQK

[2] = target: T2, Mineralocorticoid receptor (Homo sapiens, UniProt P08235); experiment: Binding affinity to MR
T2 sequence (P08235 whole entry): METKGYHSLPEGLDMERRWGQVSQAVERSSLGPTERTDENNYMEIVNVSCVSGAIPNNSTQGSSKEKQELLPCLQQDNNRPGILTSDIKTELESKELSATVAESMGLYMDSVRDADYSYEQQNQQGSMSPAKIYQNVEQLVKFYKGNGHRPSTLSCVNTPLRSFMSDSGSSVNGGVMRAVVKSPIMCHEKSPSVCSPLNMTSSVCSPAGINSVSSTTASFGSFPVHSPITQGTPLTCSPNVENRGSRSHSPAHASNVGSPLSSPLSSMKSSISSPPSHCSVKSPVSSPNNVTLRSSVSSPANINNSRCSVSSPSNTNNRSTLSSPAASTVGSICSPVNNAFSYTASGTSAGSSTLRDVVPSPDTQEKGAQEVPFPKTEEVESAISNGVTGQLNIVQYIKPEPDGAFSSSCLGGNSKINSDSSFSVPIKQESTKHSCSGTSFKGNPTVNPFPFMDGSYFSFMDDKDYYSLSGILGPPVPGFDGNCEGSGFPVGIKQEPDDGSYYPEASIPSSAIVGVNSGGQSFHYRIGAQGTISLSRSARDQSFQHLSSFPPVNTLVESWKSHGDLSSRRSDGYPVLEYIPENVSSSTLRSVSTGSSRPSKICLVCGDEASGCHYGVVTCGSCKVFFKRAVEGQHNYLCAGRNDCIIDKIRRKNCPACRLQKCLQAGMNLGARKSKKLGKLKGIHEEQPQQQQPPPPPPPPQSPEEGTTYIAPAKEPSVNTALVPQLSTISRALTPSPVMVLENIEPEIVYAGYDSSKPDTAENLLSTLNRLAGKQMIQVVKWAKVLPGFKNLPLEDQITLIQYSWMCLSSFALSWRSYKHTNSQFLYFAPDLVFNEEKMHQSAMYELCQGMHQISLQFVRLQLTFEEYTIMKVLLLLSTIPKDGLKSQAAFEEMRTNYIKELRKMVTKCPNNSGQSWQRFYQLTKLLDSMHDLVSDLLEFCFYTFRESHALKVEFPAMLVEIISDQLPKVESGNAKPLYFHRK
In short: (§1)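 Competitive binding assays on PR and MR. Values are means of at least three separate experiments, each with triplicate determinations, ± SEM. A value without SEM comes from a single determination.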

Progesterone receptor = target: T3, Progesterone receptor (Homo sapiens, UniProt P06401); experiment: Binding affinity to PR; in short: as §1
T3 sequence (P06401 whole entry): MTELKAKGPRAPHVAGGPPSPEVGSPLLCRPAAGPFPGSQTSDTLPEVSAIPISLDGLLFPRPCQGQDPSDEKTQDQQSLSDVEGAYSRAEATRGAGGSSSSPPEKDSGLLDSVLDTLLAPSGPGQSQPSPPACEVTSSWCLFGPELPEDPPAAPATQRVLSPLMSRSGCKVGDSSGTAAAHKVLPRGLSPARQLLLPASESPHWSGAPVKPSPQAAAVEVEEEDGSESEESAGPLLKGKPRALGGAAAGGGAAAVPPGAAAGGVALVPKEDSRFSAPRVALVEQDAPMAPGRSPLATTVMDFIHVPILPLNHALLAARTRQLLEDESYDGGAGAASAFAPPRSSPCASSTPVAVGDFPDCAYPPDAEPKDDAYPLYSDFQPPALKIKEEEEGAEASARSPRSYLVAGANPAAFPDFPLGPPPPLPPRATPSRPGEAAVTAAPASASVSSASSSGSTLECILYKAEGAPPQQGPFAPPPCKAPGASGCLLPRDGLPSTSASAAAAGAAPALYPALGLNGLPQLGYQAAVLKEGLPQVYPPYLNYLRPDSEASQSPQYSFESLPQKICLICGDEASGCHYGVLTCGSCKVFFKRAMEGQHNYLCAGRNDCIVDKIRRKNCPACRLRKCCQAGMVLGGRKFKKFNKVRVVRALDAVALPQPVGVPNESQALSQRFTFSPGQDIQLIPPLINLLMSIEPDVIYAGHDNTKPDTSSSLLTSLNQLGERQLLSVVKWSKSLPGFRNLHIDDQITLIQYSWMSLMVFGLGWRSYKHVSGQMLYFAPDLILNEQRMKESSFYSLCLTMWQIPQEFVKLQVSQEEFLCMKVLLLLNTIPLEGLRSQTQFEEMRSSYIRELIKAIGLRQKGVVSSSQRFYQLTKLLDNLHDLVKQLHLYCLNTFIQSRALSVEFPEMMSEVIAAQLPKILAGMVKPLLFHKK

Glucocorticoid receptor [3] = target: T1, Glucocorticoid receptor; experiment: Binding affinity to GR
RPMI-8226 [4] = experiment: Antiproliferative activity against human RPMI8226 cells after 4 days relative to Dexamethasone; assay type: functional
RPMI-8226 [5] = experiment: Antiproliferative activity against human RPMI8226 cells after 4 days; assay type: functional, cell-based; settings: RPMI-8226, 96 h
Androgen receptor = target: T4, Androgen receptor (Homo sapiens, UniProt P10275); experiment: Binding affinity to AR
T4 sequence (P10275 whole entry): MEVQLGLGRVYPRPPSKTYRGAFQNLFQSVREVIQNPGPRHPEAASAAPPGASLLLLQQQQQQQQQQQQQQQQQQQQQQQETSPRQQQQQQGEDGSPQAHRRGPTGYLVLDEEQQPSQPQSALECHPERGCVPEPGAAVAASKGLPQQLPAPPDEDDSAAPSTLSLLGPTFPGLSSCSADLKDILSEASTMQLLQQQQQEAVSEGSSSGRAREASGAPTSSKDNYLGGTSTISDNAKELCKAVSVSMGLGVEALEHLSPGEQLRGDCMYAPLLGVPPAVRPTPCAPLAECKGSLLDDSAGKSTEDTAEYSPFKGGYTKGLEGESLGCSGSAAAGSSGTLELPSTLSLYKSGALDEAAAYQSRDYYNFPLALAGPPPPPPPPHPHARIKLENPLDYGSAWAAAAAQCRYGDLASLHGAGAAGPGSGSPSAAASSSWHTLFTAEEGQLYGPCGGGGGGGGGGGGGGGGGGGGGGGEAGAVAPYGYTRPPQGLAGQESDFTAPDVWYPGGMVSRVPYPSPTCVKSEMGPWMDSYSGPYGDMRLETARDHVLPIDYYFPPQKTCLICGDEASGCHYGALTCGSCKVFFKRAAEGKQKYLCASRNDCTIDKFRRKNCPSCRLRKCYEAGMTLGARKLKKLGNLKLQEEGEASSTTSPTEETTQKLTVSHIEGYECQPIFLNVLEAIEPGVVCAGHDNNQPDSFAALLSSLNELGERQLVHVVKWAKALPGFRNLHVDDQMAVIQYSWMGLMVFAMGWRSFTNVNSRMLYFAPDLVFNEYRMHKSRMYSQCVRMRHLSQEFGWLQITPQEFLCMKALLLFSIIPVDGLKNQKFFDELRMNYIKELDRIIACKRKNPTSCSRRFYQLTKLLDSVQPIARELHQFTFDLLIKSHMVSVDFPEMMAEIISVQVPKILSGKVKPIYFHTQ

Glucocorticoid receptor [6] = target: T1, Glucocorticoid receptor; experiment: Agonist activity at human GR expressed in CV1 cells by GRE activation assay; assay type: functional, cell-based, CV-1
Glucocorticoid receptor [7] = target: T1, Glucocorticoid receptor; experiment: Antagonist activity at human GR expressed in CV1 cells by GRE activation assay; assay type: functional, cell-based, CV-1
RPMI-8226 [8] = experiment: Inhibition of tumor growth in human RPMI8226 cells xenografted nude mouse at 30 mg/kg, po after 4 weeks relative to Dexamethasone; assay type: functional
RPMI-8226 [9] = experiment: Inhibition of tumor growth in human RPMI8226 cells xenografted nude mouse at 3 mg/kg, po after 4 weeks relative to Dexamethasone; assay type: functional
RPMI-8226 [10] = experiment: Inhibition of tumor growth in human RPMI8226 cells xenografted nude mouse at 10 mg/kg, po after 4 weeks relative to Dexamethasone; assay type: functional

Compound | IC50 (Glucocorticoid receptor [1]) | Efficacy (RPMI-8226 [4]) | IC50 (RPMI-8226 [5]) | EC50 (Glucocorticoid receptor [6]) | EC50 (Glucocorticoid receptor [7]) | further results
CC/C=C(\C)c1ccsc1/C=C1\Oc2ccc(O)c(OC)c2-c2ccc3c(c21)C(C)=CC(C)(C)N3 | 6.1 nM | 94% | 22 nM | 0.5 nM | – | Ki [2]: 42 nM; Ki (Progesterone receptor): 57 nM; Ki (Glucocorticoid receptor [3]): 4.4 nM; Ki (Androgen receptor): 346 nM
COc1c(O)ccc2c1-c1ccc3c(c1/C(=C/c1sccc1/C(C)=N/O)O2)C(C)=CC(C)(C)N3 | 1.1 nM | 96% | 9.9 nM | 5 nM | – | Ki [2]: 21 nM; Ki (Progesterone receptor): 790 nM; Ki (Glucocorticoid receptor [3]): 0.6 nM; Ki (Androgen receptor): 290 nM
CCCCC(O)c1ccsc1/C=C1\Oc2ccc(O)c(OC)c2-c2ccc3c(c21)C(C)=CC(C)(C)N3 (racemic) | – | – | – | – | 0.6 nM | –
COC(=O)c1ccsc1/C=C1\Oc2ccc(O)c(OC)c2-c2ccc3c(c21)C(C)=CC(C)(C)N3 | 1.8 nM | 95% | 27 nM | 1.4 nM | – | –
COc1c(O)ccc2c1-c1ccc3c(c1/C(=C/c1sccc1COCCO)O2)C(C)=CC(C)(C)N3 | 1 nM | 98% | 22 nM | 1.6 nM | – | –
COc1c(O)ccc2c1-c1ccc3c(c1/C(=C/c1sccc1C(=O)N1CCCCC1)O2)C(C)=CC(C)(C)N3 | 1 nM | 95% | 16 nM | 0.3 nM | – | –
COc1c(O)ccc2c1-c1ccc3c(c1/C(=C/c1sccc1C(=O)C1CCCCC1)O2)C(C)=CC(C)(C)N3 | – | – | – | – | 0.4 nM | –
COc1c(O)ccc2c1-c1ccc3c(c1/C(=C/c1sccc1C(C)=O)O2)C(C)=CC(C)(C)N3 | 0.3 nM | 95% | 16 nM | 0.6 nM | – | –
COc1c(O)ccc2c1-c1ccc3c(c1/C(=C/c1sccc1C(O)C(F)(F)F)O2)C(C)=CC(C)(C)N3 (racemic) | – | – | – | – | 0.3 nM | Ki [2]: 670 nM; Ki (Progesterone receptor): 1780 nM; Efficacy (RPMI-8226 [8]): 97%; Ki (Glucocorticoid receptor [3]): 1.4 nM; Efficacy (RPMI-8226 [9]): 52%; Ki (Androgen receptor): 1900 nM; Efficacy (RPMI-8226 [10]): 89%
COc1c(O)ccc2c1-c1ccc3c(c1/C(=C/c1sccc1C#N)O2)C(C)=CC(C)(C)N3 | 0.8 nM | 87% | 14 nM | 0.2 nM | – | –
C[C@@H]1C[C@H]2[C@@H]3CCC4=CC(=O)C=C[C@]4(C)[C@@]3(F)[C@@H](O)C[C@]2(C)[C@@]1(O)C(=O)CO [DEXAMETHASONE] | – | 100% | 6.5 nM | – | – | –
COc1c(O)ccc2c1-c1ccc3c(c1/C(=C/c1sccc1C(C)O)O2)C(C)=CC(C)(C)N3 (racemic) | – | – | – | – | 1.3 nM | Ki [2]: 410 nM; Ki (Progesterone receptor): 2290 nM; Ki (Glucocorticoid receptor [3]): 1.2 nM; Ki (Androgen receptor): 1530 nM
CCO/N=C(\C)c1ccsc1/C=C1\Oc2ccc(O)c(OC)c2-c2ccc3c(c21)C(C)=CC(C)(C)N3 | 0.5 nM | 98% | 16 nM | 0.4 nM | 1.9 nM | –
COc1c(O)ccc2c1-c1ccc3c(c1/C(=C/c1sccc1CNCC(F)(F)F)O2)C(C)=CC(C)(C)N3 | 0.9 nM | 96% | 18 nM | 0.5 nM | – | –
COc1c(O)ccc2c1-c1ccc3c(c1/C(=C/c1sccc1C(O)C(F)(F)F)O2)C(C)=CC(C)(C)N3 (single isomer, unassigned; (+)) | – | – | – | – | 0.2 nM | –
COc1c(O)ccc2c1-c1ccc3c(c1/C(=C/c1sccc1C(O)C(F)(F)F)O2)C(C)=CC(C)(C)N3 (stereo in doubt; (-)-15) | – | – | – | – | 1.4 nM | –
